Source: article PMC6606825 (Journal of Ginseng Research, 2018)

Assay: Pharmacokinetics of CK and its metabolite 20
Format: in vivo, healthy Chinese volunteers
Summary of the method: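 Healthy adults given one oral tablet dose fasting (overnight, or 10 h in a crossover food-effect arm); 30 subjects from the 100/200/400 mg groups were pooled with 24 from 200 mg fasting periods. Plasma was stored at −70°C, extracted with MTBE plus internal standards and assayed by LC-MS/MS. Cmax was observed and AUClast calculated by linear trapezoid, each divided by dose. The metabolite/parent ratio was also calculated. Genotyping used Sequenom MassARRAY, and log-transformed values were compared by one-way ANOVA.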

[1] = ABCC4 rs1151471 CC, n = 2, mean (SD)
[2] = ABCC4 rs2274406 TT (first line), mean (SD)
[3] = ABCC4 rs2274406 TT (third line), mean (SD)
[4] = ABCG2 rs2054576 AA (first line), mean (SD)
[5] = ABCG2 rs2054576 AA (third line), mean (SD)

## CC(C)=CCC[C@](C)(O[C@@H]1O[C@H](CO)[C@@H](O)[C@H](O)[C@H]1O)[C@H]1CC[C@]2(C)[C@@H]1[C@H](O)C[C@@H]1[C@@]3(C)CC[C@H](O)C(C)(C)[C@@H]3CC[C@]12C [Ginsenoside compound K, 20-O-beta-D-glucopyranosyl-20(S)-protopanaxadiol]
100, 200, 400 mg single-dose groups and food-effect trial, fasting
  dose-normalized exposure among the groups: not significantly different
ABCB1 rs1045642 AA, mean (SD)
  CK AUClast/D: 28.81 (11.93)
  CK Cmax/D: 4.03 (1.47)
ABCB1 rs1045642 AG, mean (SD)
  CK AUClast/D: 27.71 (15.58)
  CK Cmax/D: 3.50 (1.91)
ABCB1 rs1045642 GG, mean (SD)
  CK AUClast/D: 31.19 (22.91)
  CK Cmax/D: 4.13 (2.82)
ABCB1 rs1128503 AA, mean (SD)
  CK AUClast/D: 28.07 (15.30)
  CK Cmax/D: 3.67 (1.80)
ABCB1 rs1128503 AG, mean (SD)
  CK AUClast/D: 28.43 (20.03)
  CK Cmax/D: 3.66 (2.34)
ABCB1 rs1128503 GG, mean (SD)
  CK AUClast/D: 33.81 (17.43)
  CK Cmax/D: 4.67 (3.44)
ABCB1 rs2032582 AA, mean (SD)
  CK AUClast/D: 26.68 (12.71)
  CK Cmax/D: 3.81 (2.02)
ABCB1 rs2032582 CA, mean (SD)
  CK AUClast/D: 27.47 (15.11)
  CK Cmax/D: 3.46 (1.72)
ABCB1 rs2032582 CC, mean (SD)
  CK AUClast/D: 33.69 (25.60)
  CK Cmax/D: 4.42 (3.14)
ABCC2 rs717620 CC, mean (SD)
  CK AUClast/D: 31.60 (19.89)
  CK Cmax/D: 3.98 (2.30)
ABCC2 rs717620 CT, mean (SD)
  CK AUClast/D: 25.18 (13.50)
  CK Cmax/D: 3.48 (2.01)
ABCC2 rs2273697 GA, mean (SD)
  CK AUClast/D: 35.66 (26.59)
  CK Cmax/D: 4.74 (3.23)
ABCC2 rs2273697 GG, mean (SD)
  CK AUClast/D: 25.98 (12.06)
  CK Cmax/D: 3.35 (1.44)
ABCC2 rs2756109 GG, mean (SD)
  CK AUClast/D: 27.59 (12.16)
ABCC2 rs3740066 CC, mean (SD)
  CK AUClast/D: 32.09 (20.46)
  CK Cmax/D: 4.02 (2.37)
ABCC2 rs3740066 CT, mean (SD)
  CK Cmax/D: 3.3 (1.87)
ABCC2 rs3740066 TT, n = 1
  CK AUClast/D: 55.95 (—)
  CK Cmax/D: 6.24 (—)
ABCC3 rs4148416 CC, mean (SD)
  CK AUClast/D: 29.20 (18.77)
  CK Cmax/D: 3.72 (2.07)
ABCC3 rs4148416 CT, mean (SD)
  CK AUClast/D: 27.15 (14.29)
  CK Cmax/D: 3.78 (2.53)
ABCC3 rs4793665 CT, mean (SD)
  CK AUClast/D: 29.14 (12.55)
  CK Cmax/D: 4.04 (2.17)
ABCC3 rs4793665 TT, mean (SD)
  CK AUClast/D: 28.53 (18.94)
  CK Cmax/D: 3.65 (2.19)
ABCC3 rs12051822 GA, mean (SD)
  CK AUClast/D: 23.66 (11.90)
  CK Cmax/D: 3.09 (1.13)
ABCC3 rs12051822 GG, mean (SD)
  CK AUClast/D: 30.37 (18.95)
  CK Cmax/D: 3.96 (2.39)
[1]
  CK AUClast/D: 13.68 (2.21)
  CK Cmax/D: 2.08 (0.39)
ABCC4 rs1151471 TC, mean (SD)
  CK AUClast/D: 24.64 (13.71)
  CK Cmax/D: 3.32 (2.06)
ABCC4 rs1151471 TT, mean (SD)
  CK AUClast/D: 32.65 (19.80)
  CK Cmax/D: 4.16 (2.32)
ABCC4 rs1189437 GG, n = 1
  CK AUClast/D: 12.12 (−)
  CK Cmax/D: 1.80 (−)
ABCC4 rs1189437 GT, mean (SD)
  CK AUClast/D: 20.77 (9.40)
  CK Cmax/D: 2.74 (1.29)
ABCC4 rs1189437 TT, mean (SD)
  CK AUClast/D: 31.84 (19.14)
  CK Cmax/D: 4.06 (2.19)
ABCC4 rs1751034 TC, mean (SD)
  CK AUClast/D: 18.58 (7.25)
  CK Cmax/D: 2.45 (0.95)
ABCC4 rs1751034 TT, mean (SD)
  CK AUClast/D: 32.53 (18.96)
  CK Cmax/D: 4.23 (2.32)
ABCC4 rs2274406 CT, mean (SD)
  CK AUClast/D: 28.24 (19.96)
  CK Cmax/D: 3.68 (2.42)
[2]
  CK AUClast/D: 33.40 (14.80)
  CK Cmax/D: 4.70 (2.25)
[3]
  CK AUClast/D: 26.57 (13.77)
  CK Cmax/D: 3.25 (1.32)
ABCC4 rs2274407 CA, mean (SD)
  CK AUClast/D: 28.22 (13.76)
  CK Cmax/D: 3.43 (1.35)
ABCC4 rs2274407 CC, mean (SD)
  CK AUClast/D: 28.81 (18.82)
  CK Cmax/D: 3.84 (2.38)
ABCC4 rs4148546 AA, mean (SD)
  CK AUClast/D: 26.51 (15.61)
  CK Cmax/D: 3.43 (1.93)
ABCC4 rs4148546 GA, mean (SD)
  CK Cmax/D: 3.49 (1.91)
ABCC4 rs4148546 GG, mean (SD)
  CK AUClast/D: 39.82 (26.88)
  CK Cmax/D: 4.87 (2.88)
ABCC4 rs11568658 CC, mean (SD)
  CK AUClast/D: 28.31 (19.56)
[4]
  CK AUClast/D: 25.61 (12.77)
  CK Cmax/D: 3.31 (1.53)
[5]
  CK AUClast/D: 25.70 (13.01)
  CK Cmax/D: 3.29 (1.35)
ABCG2 rs2054576 GA, mean (SD)
  CK AUClast/D: 32.78 (22.38)
  CK Cmax/D: 4.31 (2.78)
ABCG2 rs2231142 GG, mean (SD)
  CK AUClast/D: 27.45 (13.31)
  CK Cmax/D: 3.51 (1.56)
ABCG2 rs2231142 GT, mean (SD)
  CK AUClast/D: 31.50 (23.56)
  CK Cmax/D: 3.89 (2.60)
ABCG2 rs2231142 TT, mean (SD)
  CK AUClast/D: 25.70 (13.01)
  CK Cmax/D: 3.29 (1.35)
ABCG2 rs2231148 AA, mean (SD)
  CK AUClast/D: 35.54 (21.89)
  CK Cmax/D: 4.43 (2.92)
ABCG2 rs2231148 AT, mean (SD)
  CK AUClast/D: 39.28 (26.36)
  CK Cmax/D: 4.87 (3.24)
ABCG2 rs2231148 TT, mean (SD)
  CK AUClast/D: 23.05 (8.91)
  CK Cmax/D: 3.09 (1.18)
ABCG2 rs2725248 AA, mean (SD)
  CK AUClast/D: 26.94 (18.76)
  CK Cmax/D: 3.68 (2.42)
ABCG2 rs2725248 CA, mean (SD)
  CK AUClast/D: 31.91 (15.94)
  CK Cmax/D: 3.96 (1.89)
ABCG2 rs2725248 CC, mean (SD)
  CK AUClast/D: 40.01 (16.71)
